# Test results reported in ChEMBL document CHEMBL4359840, “Computationally Driven Structure Optimization, Synthesis, and Biological Evaluation of Imidazole-Based Proprotein Convertase Subtilisin/Kexin 9 (PCSK9) Inhibitors” (J Med Chem, 2019).
# Calls of active or inactive are those of the source. No cut-off for these calls is given here.
# Tests used:
# [1] = biological target: T1, PCSK9/LDLR (Homo sapiens) (UniProt Q8NBP7+P01130); assay: Inhibition of PCSK9 (unknown origin) interaction with LDLR expressed in human HepG2 cells assessed as LDL uptake level at 1 uM measured after 2 hrs by LDL-Dylight 550 dye based fluorescence assay (reference value: 34.8 to 67%); assay type: cell-based; set-up: scale not given: the % may be the effect or the level left
# [2] = biological target: T1, PCSK9/LDLR (Homo sapiens); assay: Inhibition of PCSK9 (unknown origin) interaction with LDLR expressed in human HepG2 cells assessed as LDL uptake level at 0.1 uM measured after 2 hrs by LDL-Dylight 550 dye based fluorescence assay (reference value: 34.8 to 67%); assay type: cell-based; set-up: scale not given: the % may be the effect or the level left
# [3] = biological target: T1, PCSK9/LDLR (Homo sapiens); assay: Inhibition of PCSK9 (unknown origin) interaction with LDLR expressed in human HepG2 cells assessed as LDLR level on cell membrane at 10 uM measured after 2 hrs by in-cell Western analysis (reference value: 30.5 to 47.2%); assay type: cell-based; set-up: scale not given: the % may be the effect or the level left
# [4] = biological target: T1, PCSK9/LDLR (Homo sapiens); assay: Inhibition of PCSK9 (unknown origin) interaction with LDLR expressed in human HepG2 cells assessed as LDL uptake level at 10 uM measured after 2 hrs by LDL-Dylight 550 dye based fluorescence assay (reference value: 34.8 to 67%); assay type: cell-based; set-up: scale not given: the % may be the effect or the level left
# [5] = biological target: T1, PCSK9/LDLR (Homo sapiens); assay: Inhibition of PCSK9 (unknown origin) interaction with LDLR expressed in human HepG2 cells assessed as increase LDLR level on cell membrane measured after 2 hrs by in-cell Western analysis; assay type: cell-based
# [6] = biological target: T1, PCSK9/LDLR (Homo sapiens); assay: Inhibition of PCSK9 (unknown origin) interaction with LDLR expressed in human HepG2 cells assessed as LDLR level on cell membrane at 0.1 uM measured after 2 hrs by in-cell Western analysis (reference value: 30.5 to 47.2%); assay type: cell-based; set-up: scale not given: the % may be the effect or the level left
# [7] = biological target: T1, PCSK9/LDLR (Homo sapiens); assay: Inhibition of PCSK9 (unknown origin) interaction with LDLR expressed in human HepG2 cells assessed as LDLR level on cell membrane at 1 uM measured after 2 hrs by in-cell Western analysis (reference value: 30.5 to 47.2%); assay type: cell-based; set-up: scale not given: the % may be the effect or the level left
# [8] = biological target: T1, PCSK9/LDLR (Homo sapiens); assay: (§1) Inhibition of recombinant His-tagged PCSK9 (unknown origin) binding to recombinant […] AB domain (unknown origin) measured after 2 hrs by ELISA; assay type: protein assay
# Summary of the method: (§2)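 Commercial kit: compound added with His-tagged PCSK9 to wells coated with recombinant LDLR-AB domain. Bound His-PCSK9 quantified by absorbance at 450 nm. Mean ± s.d. of three independent experiments in duplicate.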
# PCSK9/LDLR [9] = biological target: T2, PCSK9/LDLR (Homo sapiens, UniProt Q8NBP7); assay: as §1; assay type: protein assay; summary of the method: as §2
# HepG2 = assay: Cytotoxicity against human HepG2 cells assessed as reduction in cell viability at 0.1 to 10 uM measured after 48 hrs by MTT assay; assay type: cell-based; conditions: hepg2, 48 h
# PCSK9/LDLR [10] = biological target: T2, PCSK9/LDLR; assay: Inhibition of PCSK9 (unknown origin) interaction with LDLR expressed in human HepG2 cells assessed as increase in LDL uptake level measured after 24 hrs by LDL-Dylight 550 dye based fluorescence assay; assay type: cell-based
# Target sequence in this assay (Q8NBP7 31-152 limits assumed): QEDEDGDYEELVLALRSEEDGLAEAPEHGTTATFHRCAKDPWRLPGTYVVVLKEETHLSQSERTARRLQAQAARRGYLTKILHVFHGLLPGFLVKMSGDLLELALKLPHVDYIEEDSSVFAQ
# Target sequence in this assay (Q8NBP7 153-692 limits assumed): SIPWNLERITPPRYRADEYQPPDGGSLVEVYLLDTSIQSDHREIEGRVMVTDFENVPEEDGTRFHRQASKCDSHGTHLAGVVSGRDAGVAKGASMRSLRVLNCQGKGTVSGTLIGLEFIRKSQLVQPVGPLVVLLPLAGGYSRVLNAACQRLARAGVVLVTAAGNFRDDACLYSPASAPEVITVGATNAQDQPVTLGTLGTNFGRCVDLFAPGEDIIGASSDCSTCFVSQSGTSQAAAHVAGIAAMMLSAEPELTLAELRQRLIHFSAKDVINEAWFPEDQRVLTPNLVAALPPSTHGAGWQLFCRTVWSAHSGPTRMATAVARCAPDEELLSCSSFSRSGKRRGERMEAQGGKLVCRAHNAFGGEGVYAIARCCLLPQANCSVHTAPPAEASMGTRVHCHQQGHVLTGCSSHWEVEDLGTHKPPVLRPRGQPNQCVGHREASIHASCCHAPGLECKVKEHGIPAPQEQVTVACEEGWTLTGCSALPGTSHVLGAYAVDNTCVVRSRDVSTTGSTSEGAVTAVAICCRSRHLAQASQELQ
# Target sequence in this assay (P01130 22-860 partner limits assumed): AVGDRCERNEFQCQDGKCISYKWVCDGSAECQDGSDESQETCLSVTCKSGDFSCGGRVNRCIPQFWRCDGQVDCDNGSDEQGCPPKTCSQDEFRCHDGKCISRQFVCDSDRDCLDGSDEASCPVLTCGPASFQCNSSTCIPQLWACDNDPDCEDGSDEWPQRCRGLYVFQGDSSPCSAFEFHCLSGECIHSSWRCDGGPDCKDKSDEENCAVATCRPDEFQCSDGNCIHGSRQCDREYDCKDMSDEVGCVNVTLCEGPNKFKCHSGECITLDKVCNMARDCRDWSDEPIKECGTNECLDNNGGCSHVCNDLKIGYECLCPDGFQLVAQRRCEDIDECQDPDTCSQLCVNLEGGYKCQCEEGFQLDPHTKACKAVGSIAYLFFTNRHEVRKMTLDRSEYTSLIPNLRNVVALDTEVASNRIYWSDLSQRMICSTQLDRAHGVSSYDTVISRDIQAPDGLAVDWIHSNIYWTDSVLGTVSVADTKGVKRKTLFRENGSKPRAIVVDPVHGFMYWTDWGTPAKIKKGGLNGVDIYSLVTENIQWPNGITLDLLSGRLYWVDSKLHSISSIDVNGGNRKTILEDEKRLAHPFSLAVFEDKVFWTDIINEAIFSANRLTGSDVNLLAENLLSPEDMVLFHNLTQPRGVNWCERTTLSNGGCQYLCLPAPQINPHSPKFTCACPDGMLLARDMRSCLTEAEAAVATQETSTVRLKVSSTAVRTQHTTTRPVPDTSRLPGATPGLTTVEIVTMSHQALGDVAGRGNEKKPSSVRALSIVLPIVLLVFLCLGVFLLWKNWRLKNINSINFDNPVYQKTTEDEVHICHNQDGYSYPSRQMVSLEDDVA
# [11] = biological target: T1, PCSK9/LDLR (Homo sapiens); assay: Inhibition of recombinant His-tagged PCSK9 (unknown origin) binding to recombinant […] AB domain (unknown origin) at 10 uM measured after 2 hrs by ELISA; assay type: protein assay; summary of the method: as §2
# [12] = biological target: T1, PCSK9/LDLR (Homo sapiens); assay: Inhibition of PCSK9 (unknown origin) interaction with LDLR expressed in human HepG2 cells assessed as increase LDLR level on cell membrane at 10 uM measured after 2 hrs by in-cell Western analysis; assay type: cell-based
# [13] = biological target: T1, PCSK9/LDLR (Homo sapiens); assay: Inhibition of recombinant His-tagged PCSK9 (unknown origin) binding to recombinant […] AB domain (unknown origin) at 100 uM measured after 2 hrs by ELISA relative to control; assay type: protein assay; summary of the method: as §2
# [14] = biological target: T1, PCSK9/LDLR (Homo sapiens); assay: Inhibition of PCSK9 (unknown origin) interaction with LDLR expressed in human HepG2 cells assessed as increase in LDL uptake level at 10 uM measured after 2 hrs by LDL-Dylight 550 dye based fluorescence assay; assay type: cell-based
# T1 sequence (P01130 22-860 partner limits assumed): as above
# T1 sequence (Q8NBP7 31-152 limits assumed): as the sequence (Q8NBP7 31-152 limits assumed) above
# T1 sequence (Q8NBP7 153-692 limits assumed): as the sequence (Q8NBP7 153-692 limits assumed) above
compound,measurement,setting,value
CNCCCCCn1cncc1-c1ncc(-c2ncc(-c3ccc(OC)cc3)n2C)n1Cc1ccccc1,Activity,[1],< 104%
same,Activity,[2],63.6%
same,Activity,[3],< 102%
same,Activity,[4],101%
same,inhibition,[5],Dose-dependent effect
same,Activity,[6],< 77.7%
same,Activity,[7],< 101%
same,inhibition,[8],Dose-dependent effect
same,IC50,PCSK9/LDLR [9],1.38 µM
same,Activity,HepG2,Non-Toxic
CNCCCCCn1cncc1-c1ncc(-c2ncc(-c3ccc(OC)cc3)n2C)n1CCc1ccccc1,inhibition,[8],Dose-dependent effect
same,IC50,PCSK9/LDLR [9],3.06 µM
H-LILPKHSDAD-OH,Activity,[1],< 104%
same,Activity,[7],< 93.9%
same,IC50,PCSK9/LDLR [9],1.6 µM
Cn1cncc1-c1ncc(-c2ncc(-c3ncc(-c4ccccc4)n3C)n2C)n1C,EC50,PCSK9/LDLR [10],6 µM
CC(C)C[C@H](C(=O)N1CCN([C@@H](CC(N)=O)C(=O)N[C@@H](CCCNC(=N)N)C(=O)N[C@H]2CCOC2=O)CC1)N1C(=O)N[C@@H](CC(=O)O)C1=O,IC50,PCSK9/LDLR [9],20 to 40 µM
COc1ccc(-c2cnc(-c3cncn3Cc3ccccc3)n2C)cc1,inhibition,[11],inactive
same,inhibition,[12],inactive
same,inhibition,[13],18.2%
same,inhibition,[14],inactive
